For 21 compounds, IC50 and MIC results are on record in ChEMBL document CHEMBL1133968, “Glutamyl-gamma-boronate inhibitors of bacterial Glu-tRNA(Gln) amidotransferase” (Bioorg Med Chem Lett, 2001).

Values after ≈ are worked out from the molar mass of the structure shown. A value given as a limit tells only on which side of the number the result lay.

In assay [1] the target is T1, Aspartyl/glutamyl-tRNA(Asn/Gln) amidotransferase subunit A (Streptococcus pyogenes serotype M1, UniProt Q99YC0). Put plainly: In vitro inhibitory concentration against transferase activity of bacterial Glu-tRNA-Gln […] (Glu-AdT). A digest of the protocol:
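S. pyogenes Glu-AdT, Gln-dependent transferase reaction. Substrates were Glu-tRNAGln at >10×Km, ATP at 2×Km and Gln at 0.5×Km. Inhibitor titrated over […]. Enzyme pre-incubated 15 min with inhibitor, Glu-tRNAGln and ATP, then started with Gln. Buffer was 50 mM HEPES, 25 mM MgCl₂, 15 mM KCl, 1% DMSO, pH 7. IC50 determined in duplicate.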

The nature of assay [2]: Tested for mammalian cellular toxicity expressed as IC50. It is filed as functional.
The target of assay [3] is T1, Aspartyl/glutamyl-tRNA(Asn/Gln) amidotransferase subunit A. Put plainly: In vitro inhibitory concentration against Glutaminase activity of bacterial Glu-tRNA-Gln […] (Glu-AdT). Summed up:
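S. pyogenes Glu-AdT, glutaminase-only reaction with no ATP or tRNA. Gln at 2×Km. Inhibitor titrated over […]. Enzyme pre-incubated 15 min with inhibitor, then started with Gln. Reaction buffer was 50 mM HEPES, 25 mM MgCl₂, 15 mM KCl, 1% DMSO, pH 7. IC50 determined in duplicate.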

A further assay deals with Helicobacter pylori. Briefly: Tested for minimal growth inhibitory concentration against Helicobacter pylori ATCC 43629. Type of assay: functional. Summed up: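 Broth dilution in Brain–Heart Infusion broth with 0.25% yeast extract and 10% horse serum. Inoculum was 6×10⁵ CFU per well, incubated 72 h at 37 °C under 10% CO₂. Highest concentration tested was 64. NCCLS-recommended control antibiotics tracked strain performance.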

In assay [4] the test system is Escherichia coli. Briefly: Minimum inhibitory concentration against Escherichia coli strain SM101. Type of assay: functional.
The subject of the next assay is Streptococcus pyogenes. Put plainly: Tested for minimal growth inhibitory concentration against Streptococcus pyogenes ATCC 13709. Type of assay: functional.
Assay [5] deals with Staphylococcus aureus. Briefly: Tested for minimal growth inhibitory concentration against Staphylococcus aureus ATCC 29213. It is filed as functional.
The next assay concerns Enterococcus faecalis. Put plainly: Tested for minimal growth inhibitory concentration against […] ATCC 29212. It is filed as functional.
Assay [6] relates to Escherichia coli. Put plainly: Minimum inhibitory concentration against Escherichia coli strain tolC. Type of assay: functional.
The test system of a further assay is Streptococcus pneumoniae. Put plainly: Tested for minimal growth inhibitory concentration against Streptococcus pneumoniae ATCC 49619. Type of assay: functional.
The next assay has as its system Staphylococcus carnosus. Briefly: Tested for minimal growth inhibitory concentration against Staphylococcus carnosus ATCC 51365. It is filed as functional.
In assay [7] the test system is Staphylococcus aureus. Briefly: Tested for minimal growth inhibitory concentration against Staphylococcus aureus ATCC 25923. Type of assay: functional.
Assay [8] has as its system Staphylococcus aureus. Briefly: Tested for minimal growth inhibitory concentration against Staphylococcus aureus ATCC 4330. It is filed as functional.
Assay [9] deals with Staphylococcus epidermidis. Put plainly: Tested for minimal growth inhibitory concentration against Staphylococcus epidermidis ATCC 12228. Type of assay: functional.
Assay [10] relates to Staphylococcus epidermidis. Briefly: Tested for minimal growth inhibitory concentration against Staphylococcus epidermidis ATCC 51625. It is filed as functional.

T1 sequence (Q99YC0 whole entry, looked up): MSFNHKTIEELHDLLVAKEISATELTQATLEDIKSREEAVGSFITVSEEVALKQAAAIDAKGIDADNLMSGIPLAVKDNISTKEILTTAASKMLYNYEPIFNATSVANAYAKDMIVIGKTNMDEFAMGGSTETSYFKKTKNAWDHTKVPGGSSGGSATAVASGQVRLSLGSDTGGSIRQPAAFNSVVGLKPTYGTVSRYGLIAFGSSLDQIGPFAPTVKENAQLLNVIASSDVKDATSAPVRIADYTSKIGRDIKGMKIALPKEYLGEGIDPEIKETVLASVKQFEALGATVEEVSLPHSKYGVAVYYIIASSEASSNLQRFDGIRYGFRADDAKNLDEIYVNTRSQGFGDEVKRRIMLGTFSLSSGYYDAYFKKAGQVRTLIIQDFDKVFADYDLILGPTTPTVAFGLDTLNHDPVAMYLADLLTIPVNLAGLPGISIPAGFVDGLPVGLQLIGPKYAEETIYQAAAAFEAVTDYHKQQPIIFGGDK

What is called IC50 is the midpoint of a concentration-inhibition curve. Low readings indicate greater potency in that assay, high ones weaker potency in that assay. Usually MIC stands for the smallest concentration in the dilution series that meets the test's criterion for growth inhibition. For `COC(=O)[C@H](CCB1O[C@@]2(C)CCC3C[C@@]2(O1)C3(C)C)NC(=O)OCc1ccccc1`, the IC50 in assay [1] is greater than 20 µM; in [2], greater than 100 µM; in assay [3] it was greater than 80 µM. The MIC against Helicobacter pylori was 32 µg/mL (≈ 74.5 µM); against Escherichia coli [4], greater than 64 µg/mL; against Streptococcus pyogenes, 64 µg/mL (≈ 149 µM); against Staphylococcus aureus [5] it was greater than 64 µg/mL; in the assay on Enterococcus faecalis it was greater than 64 µg/mL; against Escherichia coli [6], greater than 64 µg/mL.

With `CC1(C)C2CC[C@]3(C)OB(CCC[C@H](NC(=O)OCc4ccccc4)C(=O)O)O[C@]13C2`, the IC50 in assay [1] was greater than 20 µM; in assay [3] it was greater than 80 µM.

Take `CC1(C)C2CC[C@]3(C)OB(CCC[C@H](N)C(=O)O)O[C@]13C2`: the IC50 was greater than 20 µM in assay [1] and greater than 80 µM in assay [3].

With `COC(=O)[C@H](CCCB1O[C@@]2(C)CCC3C[C@@]2(O1)C3(C)C)NC(=O)OCc1ccccc1`, the IC50 in assay [1] was greater than 20 µM; in [3], greater than 80 µM.

Consider `CC1(C)C2CC[C@]3(C)OB(CC[C@H](NC(=O)OCc4ccccc4)C(=O)O)O[C@]13C2`, for which the IC50 in [2] is greater than 100 µM; in assay [3] it was greater than 80 µM. The MIC in the assay with Helicobacter pylori, against Escherichia coli [4], with Streptococcus pyogenes, against Staphylococcus aureus [5], against Enterococcus faecalis and in the assay with Escherichia coli [6] was greater than 64 µg/mL in each case.

Turning to `CC1(C)C2CC[C@]3(C)OB(CC[C@H](NC(=O)CN)C(=O)O)O[C@]13C2`, the IC50 is greater than 20 µM in assay [1] and greater than 80 µM in [3]. Besides, the MIC against Streptococcus pneumoniae was greater than 64 µg/mL; in the assay on Escherichia coli [4], greater than 64 µg/mL; with Streptococcus pyogenes, greater than 64 µg/mL; in the assay with Staphylococcus aureus [5] it was greater than 64 µg/mL; in the assay with Enterococcus faecalis it was 8 µg/mL (≈ 23.7 µM); in the assay with Escherichia coli [6], greater than 64 µg/mL.

Consider `CC(C)(C)OC(=O)NCCCB1O[C@@]2(C)CCC3C[C@@]2(O1)C3(C)C`, for which the IC50 was greater than 20 µM in assay [1] and greater than 80 µM in [3]. Besides, the MIC in the assay with Helicobacter pylori is greater than 64 µg/mL; with Escherichia coli [4], 8 µg/mL (≈ 23.7 µM); in the assay on Streptococcus pyogenes, greater than 64 µg/mL; in the assay with Staphylococcus aureus [5] it was greater than 64 µg/mL; in the assay on Enterococcus faecalis, greater than 64 µg/mL; against Escherichia coli [6], 8 µg/mL (≈ 23.7 µM).

For `CC(C)(C)OC(=O)[C@@H](N)CCB1O[C@@]2(C)CCC3C[C@@]2(O1)C3(C)C`, the IC50 in assay [2] was greater than 100 µM; in assay [3] it was greater than 80 µM. Further, the MIC against Helicobacter pylori was greater than 64 µg/mL; against Escherichia coli [4] it was 8 µg/mL (≈ 23.7 µM); in the assay with Streptococcus pyogenes, greater than 64 µg/mL; against Staphylococcus aureus [5], greater than 64 µg/mL; in the assay with Enterococcus faecalis, greater than 64 µg/mL; in the assay with Escherichia coli [6], 8 µg/mL (≈ 23.7 µM).

As for `CNC(=O)CNC(=O)[C@@H](N)CCB1O[C@@]2(C)CCC3C[C@@]2(O1)C3(C)C`, the results for the IC50 in assay [1] and in assay [3] were 20 µM and 40 µM, respectively. Further, the MIC in the assay with Streptococcus pneumoniae is 16 µg/mL (≈ 45.6 µM); in the assay with Staphylococcus carnosus, greater than 64 µg/mL; in the assay on Helicobacter pylori, 16 µg/mL (≈ 45.6 µM); in the assay with Streptococcus pyogenes it was 8 µg/mL (≈ 22.8 µM); in the assay with Staphylococcus aureus [7] it was greater than 64 µg/mL; against Staphylococcus aureus [8], greater than 64 µg/mL. In addition, the MIC in assay [9] was greater than 64 µg/mL; against Staphylococcus aureus [5], greater than 64 µg/mL; against Enterococcus faecalis it was 16 µg/mL (≈ 45.6 µM); in assay [10], greater than 64 µg/mL.

Regarding `CC1(C)C2CC[C@]3(C)OB(CCCN)O[C@]13C2`, the values for the IC50 in [1], in assay [2] and in [3] were greater than 20 µM, greater than 100 µM and greater than 80 µM, respectively. The MIC with Helicobacter pylori, against Escherichia coli [4], against Staphylococcus aureus [5], against Enterococcus faecalis and against Escherichia coli [6] was greater than 64 µg/mL each time.

As for `CC1(C)C2CC[C@]3(C)OB(CC[C@H](N)C(=O)NS(=O)(=O)C(F)(F)F)O[C@]13C2`, the figures for the IC50 in assay [1] and in assay [3] were 4.7 µM and 55 µM, respectively.

Regarding `CN[C@@H](CCB1O[C@@]2(C)CCC3C[C@@]2(O1)C3(C)C)C(=O)O`, in assay [1], 1.1 µM corresponded to half-maximal inhibition (IC50).

For `COC(=O)[C@@H](N)CCB1O[C@@]2(C)CCC3C[C@@]2(O1)C3(C)C`, the IC50 in assay [1] is 0.07 µM; in [2], greater than 100 µM; in assay [3], 1.5 µM. Moreover, the MIC against Streptococcus pneumoniae was 2 µg/mL (≈ 6.78 µM); against Staphylococcus carnosus it was greater than 64 µg/mL; with Helicobacter pylori, 64 µg/mL (≈ 217 µM); against Escherichia coli [4], greater than 64 µg/mL; in the assay on Streptococcus pyogenes, 8 µg/mL (≈ 27.1 µM); against Staphylococcus aureus [7] it was greater than 64 µg/mL. In addition, the MIC was greater than 64 µg/mL in the assay on Staphylococcus aureus [8]; greater than 64 µg/mL in assay [9]; greater than 64 µg/mL in the assay on Staphylococcus aureus [5]; 4 µg/mL (≈ 13.6 µM) against Enterococcus faecalis; greater than 64 µg/mL with Escherichia coli [6]; greater than 64 µg/mL in [10].

`CC1(C)C2CC[C@]3(C)OB(CC[C@H](N)C(=O)NS(=O)(=O)c4ccc(N)cc4)O[C@]13C2`: the IC50 in assay [1] is 10 µM; in [3], greater than 80 µM.

Take `CNC(=O)[C@@H](N)CCB1O[C@@]2(C)CCC3C[C@@]2(O1)C3(C)C`: the IC50 in assay [1] is 35 µM; in assay [2] it was greater than 100 µM; in [3], greater than 80 µM. Besides, the MIC with Streptococcus pneumoniae is 32 µg/mL (≈ 109 µM); in the assay on Helicobacter pylori, greater than 64 µg/mL; in the assay on Escherichia coli [4] it was 64 µg/mL (≈ 218 µM); in the assay with Streptococcus pyogenes, 32 µg/mL (≈ 109 µM); in the assay on Staphylococcus aureus [5], greater than 64 µg/mL; against Enterococcus faecalis, greater than 64 µg/mL. Moreover, the MIC against Escherichia coli [6] was 64 µg/mL (≈ 218 µM).

As to `COC(=O)[C@@H](N)CCCB1O[C@@]2(C)CCC3C[C@@]2(O1)C3(C)C`, the IC50 in assay [1] was greater than 20 µM; in assay [3], greater than 80 µM.

For the compound `COC(=O)[C@@H](N)CCB(O)O`, the IC50 in assay [1] is 0.05 µM; in assay [2], greater than 100 µM; in [3] it was 1.3 µM. For the same compound, the MIC with Streptococcus pneumoniae is 2 µg/mL (≈ 12.4 µM); against Staphylococcus carnosus, greater than 64 µg/mL; against Helicobacter pylori, 32 µg/mL (≈ 199 µM); against Escherichia coli [4] it was greater than 64 µg/mL; against Streptococcus pyogenes, 6 µg/mL (≈ 37.3 µM); with Staphylococcus aureus [7] it was greater than 64 µg/mL. Further, the MIC in the assay with Staphylococcus aureus [8] is greater than 64 µg/mL; in assay [9] it was greater than 64 µg/mL; in the assay with Staphylococcus aureus [5] it was greater than 64 µg/mL; against Enterococcus faecalis it was 3 µg/mL (≈ 18.6 µM); in the assay with Escherichia coli [6], greater than 64 µg/mL; in assay [10], greater than 64 µg/mL.

On to `CC(=O)N[C@@H](CCB1O[C@@]2(C)CCC3C[C@@]2(O1)C3(C)C)C(=O)O`, for which the IC50 in [1] was greater than 20 µM; in assay [3], greater than 80 µM.

In assay [1], `CC1(C)C2CC[C@]3(C)OB(CCC(N)CC(=O)O)O[C@]13C2` (some centres undefined) returned an IC50 of 6.5 µM.

For the compound `CC1(C)C2CC[C@]3(C)OB(CC[C@H](N)C(=O)NS(=O)(=O)c4ccccc4)O[C@]13C2`, the IC50 came out at 20 µM in assay [1] and 40 µM in assay [3].

For the compound `N[C@@H](CCB(O)O)C(=O)O`, the results for the IC50 in [1], in [2] and in [3] were 0.1 µM, greater than 100 µM and 1.6 µM, respectively. Also, the MIC was 3 µg/mL (≈ 20.4 µM) against Streptococcus pneumoniae; greater than 64 µg/mL in the assay with Staphylococcus carnosus; 32 µg/mL (≈ 218 µM) in the assay on Helicobacter pylori; greater than 64 µg/mL against Escherichia coli [4]; 8 µg/mL (≈ 54.4 µM) in the assay with Streptococcus pyogenes; greater than 64 µg/mL with Staphylococcus aureus [7]. For the same compound, the MIC against Staphylococcus aureus [8] is greater than 64 µg/mL; in assay [9], greater than 64 µg/mL; in the assay with Staphylococcus aureus [5] it was greater than 64 µg/mL; in the assay with Enterococcus faecalis, 8 µg/mL (≈ 54.4 µM); against Escherichia coli [6], greater than 64 µg/mL; in assay [10], greater than 64 µg/mL.
